A short description of test [1]: DPPH radical scavenging assay. The note with it: 20 to 250 μM drug, 200 μM DPPH, methanol, 30 °C, 25 min; Figure 2. An outline of the steps: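 Test compound in methanol as 20–250 μM solutions (before mixing), combined 1:1 with 200 μM methanolic DPPH. Plate shaken at 30 °C for 25 min. Controls were methanol plus DPPH, with methanol alone as background and ascorbic acid as standard. Absorbance read at 517 nm. % scavenging = (A control − A sample)/A control × 100.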
Background: The DPPH test is a chemical assay of radical scavenging.

In a further test the test system is reserpine-treated rats. In words: Reversal of reserpine-induced hypolocomotion in rats. The test is classed as in vivo, rat. The note with it: for reversal of akinesia (locomotor activity) in reserpine-treated rats: i.p., in DI water, 18 h after reserpine 5 mg/kg s.c. The method in brief: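 Male Sprague–Dawley rats (220–225 g) anaesthetised with isoflurane and given reserpine 5.0 mg/kg s.c. (acetic acid diluted in 5.5% glucose) or saline 18 h beforehand. After 1 h chamber acclimatisation, test compound (in water) given i.p. at 5 μmol/kg; reference agonist given s.c. Horizontal activity counted from infrared beam breaks for 6 h in 30-min bins. n = 4; mean ± SEM; one-way ANOVA with Dunnett vs saline controls.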

In the next test the target is rD2L receptor (Rattus norvegicus, UniProt P61169). The note with it: read-out: Ki (nM), rD2L [3H]spiroperidol; HEK-293 cells; from previous ref 44; cited from earlier work.
In test [2] the target is T1, hD3 receptor (Homo sapiens, UniProt P35462). The note with it: GTPγS, compared with Emax of DA; cited from earlier work.
Test [3] deals with T2, hD2 receptor (Homo sapiens, UniProt P14416). The note with it: GTPγS, compared with Emax of DA; cited from earlier work.
The test system of another test is 6-OHDA lesioned rats. In words: In vivo rotational experiment with 6-OHDA unilaterally lesioned rats. More on the design: species or system rat. The note with it: for rotational activity in 6-OHDA lesioned rats / duration of rotation / total number of rotations: i.p. An outline of the steps: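 Rats (290–320 g) with a unilateral 6-OHDA lesion of the left medial forebrain bundle. Lesion confirmed by apomorphine challenges, including 0.05 mg/kg at 21 days post-lesion with contralateral rotations counted for 30 min. Test compound given i.p. at 5 or 10 μmol/kg; controls were vehicle and apomorphine reference. Contralateral (clockwise) rotations counted in harnessed rotometry chambers from dosing, in 30-min bins, over 7–12 h.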

The target of another test is rD3 receptor (Rattus norvegicus, UniProt P19020). The note with it: read-out: Ki (nM), rD3 [3H]spiroperidol; HEK-293 cells; from previous ref 44; cited from earlier work.
For another test, the system named is MN9D cells. In words: Neuroprotection against MPP+ toxicity in dopaminergic MN9D cells. The test is classed as cell-based, mouse. The note with it: 1 h pretreatment, then cotreatment with 100 μM MPP+ for 24 h; MTT. The method in brief: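 MN9D cells (mouse mesencephalic neuron × N18TG2 hybridoma) grown on poly-L-lysine in high-glucose DMEM with 10% serum and penicillin/streptomycin, 37 °C, 5% CO2. Seeded at 1 × 10^4 cells/well and equilibrated 40 h. Pretreated 1 h with test compound (0.001–20 μM; DMSO stock), then MPP+ added to 100 μM final for 24 h; controls 0.01% DMSO. MTT (0.5 mg/mL final) 3 h; formazan dissolved in DMSO/methanol 1:1; A570 minus A690. Three independent experiments, 4–6 replicates, mean ± SD; one-way ANOVA with Tukey vs MPP+.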

Test [4] addresses T1, hD3 receptor. In words: Stimulation of [35S]GTPγS binding to hD3 receptors expressed in CHO cells. The test is classed as biochemical. The note with it: for agonist type at D3 receptor: GTPγS, compared with Emax of DA. A general note: GTPγS is a poorly hydrolysed GTP analogue; its binding reports G protein activation.
For test [5], the target named is T2, hD2 receptor. In words: Stimulation of [35S]GTPγS binding to hD2 receptors expressed in CHO cells. The test is classed as biochemical. The note with it: compared with Emax of DA.

Read-outs that look alike come from different tables or passages of the source. Bounds are passed on as bounds.

A word on the Ki: it is the equilibrium dissociation constant of an inhibitor or competing ligand from its target.

T1 sequence (P35462 whole entry): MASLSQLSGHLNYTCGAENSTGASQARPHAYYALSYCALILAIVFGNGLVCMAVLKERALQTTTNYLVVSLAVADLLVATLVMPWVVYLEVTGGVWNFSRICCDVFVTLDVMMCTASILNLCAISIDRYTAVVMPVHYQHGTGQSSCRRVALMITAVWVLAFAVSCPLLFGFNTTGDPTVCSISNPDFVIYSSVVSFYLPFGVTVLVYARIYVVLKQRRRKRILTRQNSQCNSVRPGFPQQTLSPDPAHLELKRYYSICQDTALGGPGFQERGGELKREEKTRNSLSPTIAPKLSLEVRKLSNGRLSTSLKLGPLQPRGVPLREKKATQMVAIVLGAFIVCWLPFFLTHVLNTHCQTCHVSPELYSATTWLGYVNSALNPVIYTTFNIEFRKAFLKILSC
T2 sequence (P14416 whole entry): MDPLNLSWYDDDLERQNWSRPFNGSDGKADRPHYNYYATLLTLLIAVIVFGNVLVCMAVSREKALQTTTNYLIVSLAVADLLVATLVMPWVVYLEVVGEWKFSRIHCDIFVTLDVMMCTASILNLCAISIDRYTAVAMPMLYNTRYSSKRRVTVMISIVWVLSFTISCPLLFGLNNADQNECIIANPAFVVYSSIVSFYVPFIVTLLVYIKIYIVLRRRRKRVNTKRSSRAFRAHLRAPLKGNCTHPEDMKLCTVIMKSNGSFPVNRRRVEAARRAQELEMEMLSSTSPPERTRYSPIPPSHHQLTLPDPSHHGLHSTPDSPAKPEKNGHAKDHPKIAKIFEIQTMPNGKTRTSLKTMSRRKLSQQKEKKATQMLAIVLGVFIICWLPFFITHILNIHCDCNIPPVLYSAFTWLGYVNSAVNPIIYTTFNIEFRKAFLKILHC
Chain of rD2L receptor (P61169 whole entry): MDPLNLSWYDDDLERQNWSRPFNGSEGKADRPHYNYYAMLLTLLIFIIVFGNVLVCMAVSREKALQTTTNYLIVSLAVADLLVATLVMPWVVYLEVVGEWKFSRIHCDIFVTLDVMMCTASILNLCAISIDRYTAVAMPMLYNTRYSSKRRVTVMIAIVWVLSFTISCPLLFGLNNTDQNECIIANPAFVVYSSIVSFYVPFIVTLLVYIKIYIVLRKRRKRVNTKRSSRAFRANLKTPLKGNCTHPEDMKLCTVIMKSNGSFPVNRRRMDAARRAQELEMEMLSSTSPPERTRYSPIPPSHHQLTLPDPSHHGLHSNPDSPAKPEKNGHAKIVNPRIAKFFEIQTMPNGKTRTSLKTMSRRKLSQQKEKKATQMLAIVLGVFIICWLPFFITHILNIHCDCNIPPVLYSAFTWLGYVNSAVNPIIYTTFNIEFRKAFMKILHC
Chain of rD3 receptor (P19020 whole entry): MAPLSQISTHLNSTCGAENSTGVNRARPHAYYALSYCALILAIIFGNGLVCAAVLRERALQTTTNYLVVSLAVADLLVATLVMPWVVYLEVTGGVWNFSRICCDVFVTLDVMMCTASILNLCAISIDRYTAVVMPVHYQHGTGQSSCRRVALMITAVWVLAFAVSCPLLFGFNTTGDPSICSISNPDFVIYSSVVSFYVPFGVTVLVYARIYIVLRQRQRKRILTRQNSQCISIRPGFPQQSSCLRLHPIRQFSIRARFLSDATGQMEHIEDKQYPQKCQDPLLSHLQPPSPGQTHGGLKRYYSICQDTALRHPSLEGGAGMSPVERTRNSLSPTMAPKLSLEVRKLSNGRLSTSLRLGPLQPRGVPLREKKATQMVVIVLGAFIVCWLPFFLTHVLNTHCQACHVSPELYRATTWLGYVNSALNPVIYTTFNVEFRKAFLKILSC

For the compound `CCCN(CCN1CCN(c2ccc(-c3cccc(O)c3)cc2)CC1)[C@H]1CCc2c(O)cccc2C1` [(−)-11, (S)-6-((2-(4-(3′-Hydroxybiphenyl-4-yl)piperazin-1-yl)ethyl)-(propyl)amino)-5,6,7,8-tetrahydronaphthalen-1-ol], the “DPPH radical scavenging (antioxidant) activity” value (“DPPH radical scavenging” for short) in [1] is “less antioxidant activity in this assay than (−)-9b”.
Regarding `CCCN(CCN1CCN(c2ccc(-c3ccccc3)cc2)CC1)[C@H]1CCc2nc(N)sc2C1` [Compound 1a, (−)-N6-(2-(4-(Biphenyl-4-yl)piperazin-1-yl)-ethyl)-N6-propyl-4,5,6,7-tetrahydrobenzo[d]thiazole-2,6-diamine], the “reversal of akinesia (locomotor activity) in reserpine-treated rats” value in the test on reserpine-treated rats (5 μmol/kg) was “failed to produce any significant effect in reversing akinesia”. The “reversal of akinesia in reserpine-treated rats” value in the test with reserpine-treated rats (dissolved in 10% beta-hydroxy cyclodextrin solution, 5 μmol/kg i.p.) is recorded as “more effective”. Also, the values for the inhibition constant Ki at rD2L receptor and on rD3 receptor were 186 ± 34 nM and 2.1 ± 0.34 nM, respectively. For the same compound, at hD3 receptor [2], the “agonist type at D3 receptor” value is on record as “full agonist”. At hD2 receptor [3], the “agonist type at D2 receptor” value is “full agonist”. Moreover, in the test on 6-OHDA lesioned rats, the “rotational activity in 6-OHDA lesioned rats” value (from here on “rotational activity”) is on record as “failed to show any in vivo activity”. Moreover, in the test on MN9D cells, the “protection of MN9D cells from MPP+ induced toxicity” value (“protection of MN9D cells” below) is on record as “able to protect the MN9D cells in a dose-dependent manner”.
Regarding `CCCN(CCN1CCN(c2ccc(-c3cccc(OC)c3)cc2)CC1)[C@H]1CCc2nc(N)sc2C1` [Compound (−)-8b, (S)-N6-(2-(4-(3′-Methoxybiphenyl-4-yl)piperazin-1-yl)ethyl)-N6-propyl-4,5,6,7-tetrahydrobenzo[d]thiazole-2,6-diamine], the “reversal of akinesia (locomotor activity) in reserpine-treated rats” value in the test with reserpine-treated rats (5 μmol/kg) is on record as “highly efficacious in reversing akinesia”. Moreover, the “less potent at D3 receptor in comparison to 1a” value at hD3 receptor [4] (GTPγS EC50) is on record as 2 fold. Further, the “agonist type at D3 receptor” value at hD3 receptor [4] is reported as “partial agonist”. Besides, the “agonist type at D2 receptor” value at hD2 receptor [5] is “full agonist”. In addition, the figures for the duration of rotation result in the test on 6-OHDA lesioned rats (5 μmol/kg) and with 6-OHDA lesioned rats (10 μmol/kg) were “more than 7 h” and “more than 10 h”, respectively. Also, the figures for the “total number of rotations” value with 6-OHDA lesioned rats (5 μmol/kg) and in the test with 6-OHDA lesioned rats (10 μmol/kg) were 3333 rotations and 5866 rotations, respectively. Moreover, the “rotational activity” value in the test on 6-OHDA lesioned rats was “produced potent rotational activity in a dose-dependent manner”. In addition, in the test with MN9D cells, the “protection of MN9D cells” value is reported as “did not show any neuroprotection”.
Consider `CCCN(CCN1CCN(c2ccc(-c3cccc(O)c3)cc2)CC1)[C@H]1CCc2nc(N)sc2C1` [Compound (−)-9b, (S)-4′-(4-(2-((2-Amino-4,5,6,7-tetrahydrobenzo[d]thiazol-6-yl)(propyl)amino)ethyl)piperazin-1-yl)biphenyl-3-ol], for which the “reversal of akinesia (locomotor activity) in reserpine-treated rats” value in the test on reserpine-treated rats (5 μmol/kg) was “highly efficacious in reversing akinesia”. On hD3 receptor [4] (GTPγS EC50), the “increase in D3 functional potency in comparison to 1a” value was 15 fold. Besides, the “increase in functional selectivity (D2/D3) in comparison to 1a” value on hD3 receptor [4] (GTPγS EC50 ratio) was found to be 7 fold. Moreover, on hD3 receptor [4], the “agonist type at D3 receptor” value is given as “full agonist”. On hD2 receptor [5], the “agonist type at D2 receptor” value is listed as “full agonist”. In the test with 6-OHDA lesioned rats (5 μmol/kg), the duration of rotation entry is “more than 7 h” and the “total number of rotations” value is given as 1839 rotations. Besides, in the test on 6-OHDA lesioned rats (10 μmol/kg), the duration of rotation entry is recorded as “more than 10 h” and the “total number of rotations” value stood at 2653 rotations. Also, the “rotational activity” value in the test with 6-OHDA lesioned rats is listed as “produced potent rotational activity in a dose-dependent manner”. Moreover, the “protection of MN9D cells” value in the test with MN9D cells is reported as “able to protect the MN9D cells in a dose-dependent manner”.
Consider `CN1CCc2cccc3c2[C@H]1Cc1ccc(O)c(O)c1-3` [apomorphine, reference compound], for which the average contralateral rotation with 6-OHDA lesioned rats (apomorphine 0.05 mg/kg, 21 days postlesion, recorded for 30 min) is on record as > 250.
As for `O=C1O[C@H]([C@@H](O)CO)C(O)=C1O` [ascorbic acid], the “DPPH radical scavenging” value in [1] is recorded as “inhibited DPPH radical activity dose dependently”.
For `CCCN(CCC)CCc1cccc2c1CC(=O)N2` [ropinirole, Ropinirole, reference compound], the “duration of action in reserpine-treated rats” value in the test on reserpine-treated rats (5 μmol/kg, s.c., compared to the test compounds) was “much shorter duration of action”. The “duration of action in 6-OHDA lesioned rats” value with 6-OHDA lesioned rats (10 μmol/kg) is given as “much shorter duration of action”. In test [1], the “DPPH radical scavenging” value was “poor activity”.

(Values after publication PMC3983390 (Journal of medicinal chemistry, 2014).)
